{"source": "ChEMBL document CHEMBL2046352", "about": "“Discovery of novel 5-(ethyl or hydroxymethyl) analogs of 2'-'up' fluoro (or hydroxyl) pyrimidine nucleosides as a new class of Mycobacterium tuberculosis, Mycobacterium bovis and Mycobacterium avium inhibitors” (Bioorg Med Chem, 2012)", "key": {"[1]": {"system": "Mycobacterium tuberculosis", "test": "Antimycobacterial activity against Mycobacterium bovis BCG assessed as inhibition of microbial growth at 0.5 to 100 ug/ml incubated for 6 days by MABA method", "format": "functional, variant bovis BCG", "procedure,_shortened": "(§1)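 Microplate alamar blue assay in 7H9GC medium. Compounds dissolved in DMSO at 10 mg/mL (stock), diluted to 100, 50, 25, 10, 5, 1 and 0.5 ug/mL, each in triplicate. Frozen inoculum added at final 2.5 x 10^5 CFU/mL. Bacteria-alone and medium-alone control wells. Read by colour change and fluorescence. % inhibition = (test − M bkg)/(B − M bkg) x 100, mean of two experiments. MIC50 = lowest concentration giving ≥50% inhibition.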"}, "[2]": {"system": "Mycobacterium tuberculosis", "test": "Antimycobacterial activity against Mycobacterium bovis BCG assessed as inhibition of microbial growth at 100 ug/ml incubated for 6 days by MABA method", "format": "functional", "conditions": "variant bovis BCG, 144 h, read-out: GI", "procedure,_shortened": "as §1"}, "[3]": {"system": "Mycobacterium tuberculosis", "test": "Antimycobacterial activity against Mycobacterium bovis BCG assessed as inhibition of microbial growth at 0.5 ug/ml incubated for 6 days by MABA method", "format": "functional", "conditions": "variant bovis BCG, 144 h, read-out: GI", "procedure,_shortened": "as §1"}, "[4]": {"system": "Mycobacterium tuberculosis", "test": "Antimycobacterial activity against Mycobacterium bovis BCG assessed as inhibition of microbial growth at 10 ug/ml incubated for 6 days by MABA method", "format": "functional", "conditions": "variant bovis BCG, 144 h, read-out: GI", "procedure,_shortened": "as §1"}, "[5]": {"system": "Mycobacterium tuberculosis", "test": "Antimycobacterial activity against Mycobacterium bovis BCG assessed as inhibition of microbial growth incubated for 6 days by MABA method", "format": "functional", "conditions": "variant bovis BCG, 144 h", "procedure,_shortened": "as §1"}, "[6]": {"system": "Mycobacterium tuberculosis", "test": "Antimycobacterial activity against Mycobacterium bovis BCG assessed as inhibition of microbial growth at 50 ug/ml incubated for 6 days by MABA method", "format": "functional", "conditions": "variant bovis BCG, 144 h, read-out: GI", "procedure,_shortened": "as §1"}, "[7]": {"system": "Mycobacterium tuberculosis", "test": "Antimycobacterial activity against Mycobacterium bovis BCG assessed as inhibition of microbial growth at 5 ug/ml incubated for 6 days by MABA method", "format": "functional", "conditions": "variant bovis BCG, 144 h, read-out: GI", "procedure,_shortened": "as §1"}, "[8]": {"system": "Mycobacterium tuberculosis", "test": "Antimycobacterial activity against Mycobacterium bovis BCG assessed as inhibition of microbial growth at 1 ug/ml incubated for 6 days by MABA method", "format": "functional", "conditions": "variant bovis BCG, 144 h, read-out: GI", "procedure,_shortened": "as §1"}}}
{"smiles": "O=c1[nH]c(=O)n([C@@H]2O[C@H](CO)[C@@H](O)[C@@H]2O)cc1CO", "values": [{"measurement": "growth inhibition (GI)", "setting": "[1]", "result": 0, "unit": "%"}]}
{"smiles": "CCc1cn([C@@H]2O[C@H](CO)C[C@@H]2F)c(=O)[nH]c1=O", "values": [{"measurement": "inhibition of growth at 100 µg/mL", "setting": "[2]", "result": 25, "unit": "%"}]}
{"smiles": "O=c1[nH]c(=S)c(CO)cn1[C@@H]1O[C@H](CO)[C@@H](O)[C@@H]1O", "values": [{"measurement": "inhibition of growth at 0.5 µg/mL", "setting": "[3]", "result": 50, "unit": "%"}, {"measurement": "inhibition of growth at 10 µg/mL", "setting": "[4]", "result": 90, "unit": "%"}, {"measurement": "MIC50", "setting": "[5]", "result": 0.5, "unit": "µg/mL"}, {"measurement": "inhibition of growth at 100 µg/mL", "setting": "[2]", "result": 100, "unit": "%"}, {"measurement": "inhibition of growth at 50 µg/mL", "setting": "[6]", "result": 100, "unit": "%"}, {"measurement": "inhibition of growth at 5 µg/mL", "setting": "[7]", "result": 75, "unit": "%"}]}
{"smiles": "CCc1cn([C@@H]2O[C@H](CO)[C@@H](O)[C@@H]2F)c(=O)[nH]c1=S", "values": [{"measurement": "inhibition of growth at 100 µg/mL", "setting": "[2]", "result": 65, "unit": "%"}, {"measurement": "inhibition of growth at 50 µg/mL", "setting": "[6]", "result": 55, "unit": "%"}]}
{"smiles": "CCc1cn([C@@H]2O[C@H](CO)[C@@H](N=[N+]=[N-])[C@@H]2F)c(=O)[nH]c1=O", "values": [{"measurement": "growth inhibition (GI)", "setting": "[1]", "result": 0, "unit": "%"}]}
{"smiles": "CCc1cn2c(nc1=O)O[C@@H]1[C@H](F)[C@H]2O[C@@H]1CO", "values": [{"measurement": "inhibition of growth at 100 µg/mL", "setting": "[2]", "result": 25, "unit": "%"}, {"measurement": "inhibition of growth at 50 µg/mL", "setting": "[6]", "result": 25, "unit": "%"}]}
{"smiles": "CCc1cn([C@H]2O[C@@H](CO)[C@H](O)[C@H]2F)c(=O)[nH]c1=O", "note": "(single isomer, unassigned)", "values": [{"measurement": "growth inhibition (GI)", "setting": "[1]", "result": 0, "unit": "%"}]}
{"smiles": "CCc1cn([C@@H]2O[C@H](COC(C)=O)[C@@H](OC(C)=O)[C@@H]2F)c(=O)[nH]c1=O", "values": [{"measurement": "inhibition of growth at 100 µg/mL", "setting": "[2]", "result": 75, "unit": "%"}, {"measurement": "inhibition of growth at 50 µg/mL", "setting": "[6]", "result": 55, "unit": "%"}]}
{"smiles": "CCc1cn([C@@H]2O[C@H](CO)[C@@H](Br)[C@@H]2F)c(=O)[nH]c1=O", "values": [{"measurement": "inhibition of growth at 10 µg/mL", "setting": "[4]", "result": 60, "unit": "%"}, {"measurement": "MIC50", "setting": "[5]", "result": 5, "unit": "µg/mL"}, {"measurement": "inhibition of growth at 100 µg/mL", "setting": "[2]", "result": 80, "unit": "%"}, {"measurement": "inhibition of growth at 50 µg/mL", "setting": "[6]", "result": 70, "unit": "%"}, {"measurement": "inhibition of growth at 5 µg/mL", "setting": "[7]", "result": 50, "unit": "%"}]}
{"smiles": "COCc1cn([C@@H]2O[C@H](CO)[C@@H](O)[C@@H]2O)c(=O)nc1N", "values": [{"measurement": "inhibition of growth at 10 µg/mL", "setting": "[4]", "result": 50, "unit": "%"}, {"measurement": "inhibition of growth at 100 µg/mL", "setting": "[2]", "result": 80, "unit": "%"}, {"measurement": "inhibition of growth at 50 µg/mL", "setting": "[6]", "result": 60, "unit": "%"}]}
{"smiles": "CO[C@H]1/C=C/O[C@@]2(C)Oc3c(C)c(O)c4c(O)c(c(/C=N/N5CCN(C)CC5)c(O)c4c3C2=O)NC(=O)/C(C)=C\\C=C\\[C@H](C)[C@H](O)[C@@H](C)[C@@H](O)[C@@H](C)[C@H](OC(C)=O)[C@@H]1C", "note": "[RIFAMPIN]", "values": [{"measurement": "inhibition of growth at 0.5 µg/mL", "setting": "[3]", "result": 100, "unit": "%"}]}
{"smiles": "CCc1cn([C@@H]2O[C@H](CO)[C@@H](O)[C@@H]2F)c(=O)nc1N", "values": [{"measurement": "inhibition of growth at 100 µg/mL", "setting": "[2]", "result": 50, "unit": "%"}]}
{"smiles": "Cc1cn([C@@H]2O[C@H](CO)[C@@H](Br)[C@@H]2O)c(=O)[nH]c1=O", "values": [{"measurement": "inhibition of growth at 1 µg/mL", "setting": "[8]", "result": 40, "unit": "%"}]}
